# CHOP inhibitor – inhibitors of CHOP promoter induction, primary screen, cell-based, unfolded protein response, luciferase reporter; CHO-K1 CHOP-promoter luciferase, tunicamycin-induced, 15-18 h; inhibition, % at 10 µM; 220,000 tested, 3.8% active;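 active means compounds that reduced the stress-induced luciferase reporter signal by more than about 70% of percent inhibition, limit read from the data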
# Jurkat NFkB inh – inhibitors of induced NF-kB luciferase reporter, primary screen, TCR NF-kB activation inhibitor project, cell-based, luminescence, uHTS; Jurkat, PMA/ionomycin-induced NF-kB luciferase reporter; inhibition, % at 4 µM; 330,000 tested, 0.53% active; in the data active means inhibition above about 50%
# CHOP UPR activ – activators of apoptotic CHOP UPR arm, primary screen, cell-based, CHO-CHOP luciferase reporter, luminescence, uHTS | UPR activation; percent of tunicamycin response over DMSO baseline | activation, % at 10 µM | 330,000 tested, 0.34% active | AID 449763, 2010;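 active means at 10 µM dose, activation of 40% or more, normalized to positive control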
#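 Assay system: CHO cells with stable CHOP pathway luciferase reporter; Buffer or medium: F12 plus 10% serum; Times: 16-18 h cell attachment, then 6 h compound exposure, 37 °C; Signal: luciferase luminescence; Read-out basis: percent activation relative to tunicamycin control; Control set: tunicamycin high control, DMSO low control.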
# 697 NFkB inh – inhibitors of PMA/ionomycin-induced NF-kB reporter, 697 cells, primary screen, B-cell NF-kB inhibitor project, cell-based, luminescence, uHTS; 697 B-cell NF-kB luciferase reporter, 16 h; inhibition, % at 4 µM; 330,000 tested, 0.33% active; AID 435022, 2010; in the data active means inhibition above about 35%
# UPR XBP1 act – activators of adaptive XBP1 UPR arm, primary screen, cell-based, CHO-XBP1 luciferase reporter, luminescence, uHTS. IRE1-XBP1 UPR activation; percent of tunicamycin response, DMSO as zero. activation, % at 20 µM. 330,000 tested, 0.33% active;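 active means versus positive control, 20 µM dose yields 30% or more activation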
#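 Assay system: CHO-XBP1 luciferase reporter cells; Schedule: 6 h treatment, 37 °C; Detection: glow luminescence from Steady-Glo reagent; Benchmarks: high control tunicamycin 10 µg/mL final, low control DMSO vehicle only.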
# Numbers stand for hits; n = inactive; x = not tested or not shown. This is one part of a sample in which hits are shown more often than they occur.
SMILES,CHOP inhibitor,Jurkat NFkB inh,CHOP UPR activ,697 NFkB inh,UPR XBP1 act
CCN(CC)c1cccc(OC2=NS(=O)(=O)c3ccccc32)c1,81,n,n,n,n
Cc1ccc(S(=O)(=O)NC2CCSC2=O)cc1C (centres undefined),x,n,n,n,n
Cc1ccc(S(=O)(=O)N2CCC(C(=O)NCC(C)(C)N3CCOCC3)CC2)c(C)c1,x,n,n,n,n
CCCCN(C(=O)c1ccco1)c1nnc(-c2cc(OC)c(OC)c(OC)c2)s1,73,n,n,n,n
Cc1ccc(NC(=O)CCC(=O)c2ccc(F)cc2)cc1Cl,79,n,n,n,n
O=c1c2ccccc2cnn1-c1nc2ccccc2[nH]1,93,x,x,x,x
Cc1oc2ccc(O)cc2c1C(=O)c1ccc(Br)cc1,x,n,n,n,n
O=C1ON=C(c2ccccc2)/C1=C/c1ccc(-c2ccccc2[N+](=O)[O-])o1,103.5,x,x,x,x
O=C(/C=C/c1cn(CC(O)CN2CCCCCC2)c2ccccc12)c1cccs1 (centres undefined),n,n,n,n,n
CCCC(=O)Nc1cccc(-c2nc3ccccc3o2)c1,n,n,n,n,n
COc1ccc(CN(CCC(c2ccccc2)c2ccc(OC(C)C)cc2)C(=O)CCl)cc1OC (centres undefined),110,n,n,n,n
O=C(Cc1ccc(Cl)cc1)Nc1ccccc1N1CCN(C(=O)c2ccccc2)CC1,x,n,n,n,n
FC(F)(F)c1ccc(N2CCN(c3ncnc4c3nnn4Cc3ccccc3)CC2)nc1,91,n,n,n,n
NC(=O)c1ccccc1NC(=O)c1ccc2c(c1)OCO2,x,n,n,n,n
Cc1ccc(-n2nc(C)c3c2OC(N)=C(C#N)C3c2ccc(F)cc2)cc1 (centres undefined),83,n,n,n,n
CC(=O)c1c(C)[nH]c(C(=O)CSc2nnc(-c3cccs3)n2Cc2ccccc2)c1C,n,n,n,n,n
Cc1nc(NC(=O)/C=C/c2ccccc2)sc1C(=O)Nc1ccccc1,92.2,n,n,n,n
CCc1ccc2nc(N3C(=O)C(O)=C(C(=O)c4ccco4)C3c3cccs3)sc2c1 (centres undefined),80,n,n,n,n
COc1ccc(NC2=CC(c3ccc(F)cc3)N(c3ccc(OC)cc3)C2=O)cc1 (centres undefined),82,n,n,n,n
Cc1ccc2c(c1)c1c(n2CC(O)Cn2c(C)nc3ccccc32)/C(=N\O)CCC1 (centres undefined),87,n,n,n,n
Cn1nnnc1-c1cc(Br)ccc1NC(=O)c1ccccc1,76,n,n,n,n
O=C(CCN1C(=O)/C(=C/C=C/c2ccccc2)SC1=S)Nc1nc2ccccc2s1,n,n,n,n,n
CC(=O)Nc1ccc(S(=O)(=O)N(C)CC(=O)OCC(=O)c2ccc3c(c2)NC(=O)CO3)cc1,x,n,n,n,n
CC1(NC(=O)Cc2csc(-c3ccc(Cl)cc3)n2)CCS(=O)(=O)C1 (centres undefined),x,n,n,n,n
N#Cc1c(NCCCO)nc(NCc2ccccc2)c2c1CCN(Cc1ccccc1)C2,88,n,n,n,n
SMILES,CHOP inhibitor,Jurkat NFkB inh,CHOP UPR activ,697 NFkB inh,UPR XBP1 act
COc1ccc(S(=O)(=O)n2nc(OC(=O)C3CCCCC3)cc2N)cc1,73.8,n,n,n,n
CC(NC(=O)COC(=O)/C=C/c1ccc([N+](=O)[O-])cc1)c1ccccc1 (centres undefined),n,n,n,n,n
N#Cc1ccccc1NC(=O)C1SC(=Nc2ccccc2)C(C(=O)Nc2ccc(Cl)cc2)=C1N (centres undefined),100.4,n,n,n,n
CC(Sc1ccc(Cl)cc1)C(=O)Nc1ccccc1-c1ccccc1 (centres undefined),93,x,x,x,x
Cc1[nH]c2ccccc2c1C(=O)CN1CC(C)OC(C)C1 (centres undefined),n,n,n,n,n
CCCC(=O)NCCc1c2n(c3ccc(OC)cc13)Cc1ccccc1-2,n,x,x,x,x
O=c1cc2c(nn1Cc1ccc(Cl)cc1)-c1ccccc1CC2,88.1,n,n,n,n
CC(c1ccccc1)N1C(=O)/C(=C/c2ccncc2)SC1=S (centres undefined),86,n,n,n,n
CCCCNS(=O)(=O)NC(=O)C1=C(N2CCCC2)COC1=O,x,n,n,n,n
Cc1ccccc1NC(c1cccc(Cl)c1)c1nnnn1C1CCCCC1 (centres undefined),87,n,n,n,n
COc1ccccc1C(=O)NC(=O)CSc1nnc(C)s1,x,n,n,n,n
CCCCCCCCNC(=O)CCNC(=O)c1ccc(C(C)(C)C)cc1,93,n,n,n,n
CS(=O)(=O)N1CCC(C(=O)Nc2cc(C(F)(F)F)ccc2Cl)CC1,n,n,n,n,n
COc1cc([N+](=O)[O-])ccc1NC(=O)NNC(=O)c1sccc1C,x,n,n,n,n
COc1cccc(-c2cc(C(=O)Nc3c(C)nn(Cc4ccccc4C)c3C)no2)c1,70.4,n,n,n,n
COc1cccc(/C=N/NC(=O)CCn2c3ccccc3c3ccccc32)c1,89.1,n,n,n,n
CCN(C(=O)C(C)OC(=O)CCCNC(=O)c1ccc(Cl)cc1)c1ccccc1 (centres undefined),x,n,n,n,n
CN(C)S(=O)(=O)c1cccc(NC(=O)CCCc2nc3ccccc3c(=O)[nH]2)c1,x,n,n,n,n
CCOc1ccc(C(=O)NCC(=O)N2CCN(c3ccccc3O)CC2)cc1,x,n,n,n,n
COc1cc(NS(=O)(=O)c2ccc(N/C=C(\C#N)c3nc4cc(Cl)ccc4o3)cc2)nc(OC)n1,92,n,n,n,n
CCNc1nc(Sc2ccc(C)cc2)cc(C(F)(F)F)n1,86.8,n,n,n,n
Cc1ccc(C(=O)Nc2nnc(NC(=S)Nc3ccccc3)s2)cc1,70,n,n,n,n
CCOC(=O)c1c(C=O)c2sc(C)cc2n1C,n,n,n,n,n
Cc1ccc(-n2ncc3c(=O)n(-c4ccc(C)c(C)c4)c(C)nc32)cc1,73,n,n,n,n
CC1CCc2c(C(=O)Oc3cccc(-n4cnnn4)c3)csc2C1 (centres undefined),89,n,n,n,n
SMILES,CHOP inhibitor,Jurkat NFkB inh,CHOP UPR activ,697 NFkB inh,UPR XBP1 act
Cc1ccc(-c2noc(CCC(=O)NCC3CCCO3)n2)cc1 (centres undefined),n,n,n,n,n
CCOC(=O)c1sc(NC(=O)CSc2nc3c(cc2C#N)CCCCCC3)c(C#N)c1C,71.5,n,n,n,n
Cc1ccc(C2C(N)C(=O)N2c2ccc(C)cc2)cc1 (centres undefined),x,n,n,n,n
COc1cc(NC(=O)C2CC(c3ccc(Cl)cc3)=NO2)cc(OC)c1OC (centres undefined),x,n,n,n,n
O=C(O)CC/C(=C\c1ccc(N2CCCC2)c([N+](=O)[O-])c1)c1nc2ccccc2s1,95,n,n,n,n
C=CC(n1cncn1)C(O)(c1ccccc1)c1ccccc1 (centres undefined),x,n,n,n,n
COc1cccc(C(=O)NN2c3ccccc3CCc3ccccc32)c1,92,x,x,x,x

# High-throughput results as filed in PubChem BioAssay.
